Data set [1] addresses T1, 5-hydroxytryptamine receptor 2B (Homo sapiens, UniProt P41595). Nature of the data set: Antagonist activity at 5-HT2B receptor (unknown origin) expressed in CHO-K1 cells assessed as calcium flux at 1 uM after 60 mins by FLIPR assay. It counts as functional, cell-based. In outline: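 CHO-K1 cells stably expressing 5-HT2B receptor, antagonist mode, calcium flux read-out. Compounds screened at 10 μM and 1 μM; dose-response curves run for compounds active in the screen to give IC50.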

Data set [2] deals with T1, 5-hydroxytryptamine receptor 2B. The data set can be described thus: Displacement of [3H]LSD from 5-HT2B receptor (unknown origin) after 1.5 hrs by microbeta scintillation counting method.
The target of data set [3] is 5-hydroxytryptamine receptor 6 (Homo sapiens, UniProt P50406). Nature of the data set: Displacement of [3H]LSD from 5-HT6 receptor (unknown origin) after 1.5 hrs by microbeta scintillation counting method.
Data set [4] concerns the target 5-hydroxytryptamine receptor 5A (Homo sapiens, UniProt P47898). The data set can be described thus: Displacement of [3H]LSD from 5-HT5A receptor (unknown origin) after 1.5 hrs by microbeta scintillation counting method.
For data set [5], the target named is 5-hydroxytryptamine receptor 1D (Homo sapiens, UniProt P28221). The data set can be described thus: Displacement of [3H][…] from 5-HT1D receptor (unknown origin) after 1.5 hrs by microbeta scintillation counting method.
Data set [6] addresses 5-hydroxytryptamine receptor 1B (Homo sapiens, UniProt P28222). Nature of the data set: Displacement of [3H][…] from 5-HT1B receptor (unknown origin) after 1.5 hrs by microbeta scintillation counting method.
In data set [7] the target is T2, 5-hydroxytryptamine receptor 1A (Homo sapiens, UniProt P08908).
T2 sequence (P08908 whole entry): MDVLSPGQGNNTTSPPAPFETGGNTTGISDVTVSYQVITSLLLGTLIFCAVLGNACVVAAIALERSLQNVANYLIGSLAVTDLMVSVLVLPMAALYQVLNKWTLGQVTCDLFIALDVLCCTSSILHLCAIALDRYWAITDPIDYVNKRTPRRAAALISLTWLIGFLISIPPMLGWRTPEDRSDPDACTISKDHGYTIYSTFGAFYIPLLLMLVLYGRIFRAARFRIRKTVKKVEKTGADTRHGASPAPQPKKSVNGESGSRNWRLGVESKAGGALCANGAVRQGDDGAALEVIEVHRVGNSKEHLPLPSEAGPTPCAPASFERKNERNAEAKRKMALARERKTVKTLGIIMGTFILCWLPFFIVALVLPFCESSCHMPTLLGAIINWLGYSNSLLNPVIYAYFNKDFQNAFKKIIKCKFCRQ
The data set can be described thus: Displacement of [3H]8-OH-DPAT from 5-HT1A receptor (unknown origin) after 1.5 hrs by microbeta scintillation counting method.

In data set [8] the target is 5-hydroxytryptamine receptor 7 (Homo sapiens, UniProt P34969). The data set can be described thus: Displacement of [3H]LSD from 5-HT7A receptor (unknown origin) after 1.5 hrs by microbeta scintillation counting method.
Data set [9] concerns the target T3, 5-hydroxytryptamine receptor 3A (Homo sapiens, UniProt P46098).
T3 sequence (P46098 whole entry): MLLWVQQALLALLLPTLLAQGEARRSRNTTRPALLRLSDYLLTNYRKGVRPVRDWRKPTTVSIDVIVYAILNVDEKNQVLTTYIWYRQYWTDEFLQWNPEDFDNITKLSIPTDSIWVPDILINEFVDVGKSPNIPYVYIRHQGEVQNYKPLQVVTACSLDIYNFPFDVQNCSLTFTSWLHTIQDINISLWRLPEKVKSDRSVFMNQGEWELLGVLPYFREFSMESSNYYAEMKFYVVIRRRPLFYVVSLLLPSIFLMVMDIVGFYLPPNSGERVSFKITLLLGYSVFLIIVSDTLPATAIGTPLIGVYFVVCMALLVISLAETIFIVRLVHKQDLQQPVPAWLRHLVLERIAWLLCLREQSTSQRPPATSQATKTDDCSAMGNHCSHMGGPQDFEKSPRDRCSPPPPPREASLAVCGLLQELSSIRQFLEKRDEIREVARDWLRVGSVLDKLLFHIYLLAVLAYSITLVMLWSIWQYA
Nature of the data set: Displacement of [3H]LY278584 from 5-HT3 receptor (unknown origin) after 1.5 hrs by microbeta scintillation counting method.

Data set [10] addresses 5-hydroxytryptamine receptor 1E (Homo sapiens, UniProt P28566). The data set can be described thus: Displacement of [3H]-5-HT from 5-HT1E receptor (unknown origin) after 1.5 hrs by microbeta scintillation counting method.
For data set [11], the target named is T4, 5-hydroxytryptamine receptor 2C (Homo sapiens, UniProt P28335).
T4 sequence (P28335 whole entry): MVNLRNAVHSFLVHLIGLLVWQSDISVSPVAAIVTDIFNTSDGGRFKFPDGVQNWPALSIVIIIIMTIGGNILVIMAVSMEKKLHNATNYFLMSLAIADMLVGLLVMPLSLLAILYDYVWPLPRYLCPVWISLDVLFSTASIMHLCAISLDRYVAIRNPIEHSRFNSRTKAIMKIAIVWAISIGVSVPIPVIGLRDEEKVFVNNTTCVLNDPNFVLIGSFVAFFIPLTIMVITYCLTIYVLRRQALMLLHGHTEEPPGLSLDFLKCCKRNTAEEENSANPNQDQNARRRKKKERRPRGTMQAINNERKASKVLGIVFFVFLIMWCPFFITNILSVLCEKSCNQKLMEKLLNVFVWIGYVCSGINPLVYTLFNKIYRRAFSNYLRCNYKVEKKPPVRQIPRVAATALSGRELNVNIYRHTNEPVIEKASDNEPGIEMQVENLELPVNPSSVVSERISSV
The data set can be described thus: Displacement of [3H]LSD from 5-HT2C receptor (unknown origin) after 1.5 hrs by microbeta scintillation counting method.

In data set [12] the target is 5-hydroxytryptamine receptor 2A (Homo sapiens, UniProt P28223). Nature of the data set: Displacement of [3H]Ketanserin from 5-HT2A receptor (unknown origin) after 1.5 hrs by microbeta scintillation counting method.
Data set [13] concerns Rattus norvegicus. The data set can be described thus: Acute toxicity in Sprague-Dawley rat at 500 mg/kg, po. Conditions: in vivo. It counts as organism-based.
The target of data set [14] is Voltage-gated inwardly rectifying potassium channel KCNH2 (Homo sapiens, UniProt Q12809). Nature of the data set: Inhibition of human ERG channel by patch clamp assay.
Data set [15] relates to Rattus norvegicus. The data set can be described thus: Inhibition of visceral hypersensitivity in Sprague-Dawley rat model of IBS assessed as […] by measuring abdominal contraction at 30 mg/kg, po by colorectal distention test. The following applies: Abdomen. It is filed as functional. Put shortly:
(§1)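 Rat IBS model induced by TNBS injection, then chronic unpredictable mild stress; colon histology checked by HE staining. Compound given orally at 30 mg/kg. Visceral sensitivity scored by abdominal withdrawal reflex, with pain thresholds in mmHg at scores 3 and 4. Compared with control rats; % inhibition derived from thresholds.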

The subject of data set [16] is Rattus norvegicus. Nature of the data set: Inhibition of visceral hypersensitivity in Sprague-Dawley rat model of IBS assessed as […] by measuring lifting of pelvic structure and arching of body at 30 mg/kg, po by colorectal distention test. It is filed as functional. In outline:
as §1

T1 sequence (P41595 whole entry): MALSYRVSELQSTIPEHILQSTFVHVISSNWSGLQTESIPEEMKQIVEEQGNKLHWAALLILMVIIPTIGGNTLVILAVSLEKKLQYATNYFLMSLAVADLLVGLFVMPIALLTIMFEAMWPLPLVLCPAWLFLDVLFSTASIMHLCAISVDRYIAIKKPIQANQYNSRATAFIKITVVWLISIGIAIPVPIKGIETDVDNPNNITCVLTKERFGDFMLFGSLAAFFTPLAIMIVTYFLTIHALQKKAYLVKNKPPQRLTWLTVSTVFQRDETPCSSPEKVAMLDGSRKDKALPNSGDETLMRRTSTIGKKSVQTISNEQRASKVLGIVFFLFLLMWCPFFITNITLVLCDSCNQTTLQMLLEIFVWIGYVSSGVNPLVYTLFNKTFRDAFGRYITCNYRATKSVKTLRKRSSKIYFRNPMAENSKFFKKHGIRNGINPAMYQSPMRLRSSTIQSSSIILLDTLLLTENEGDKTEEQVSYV
5-hydroxytryptamine receptor 7, sequence (P34969 whole entry): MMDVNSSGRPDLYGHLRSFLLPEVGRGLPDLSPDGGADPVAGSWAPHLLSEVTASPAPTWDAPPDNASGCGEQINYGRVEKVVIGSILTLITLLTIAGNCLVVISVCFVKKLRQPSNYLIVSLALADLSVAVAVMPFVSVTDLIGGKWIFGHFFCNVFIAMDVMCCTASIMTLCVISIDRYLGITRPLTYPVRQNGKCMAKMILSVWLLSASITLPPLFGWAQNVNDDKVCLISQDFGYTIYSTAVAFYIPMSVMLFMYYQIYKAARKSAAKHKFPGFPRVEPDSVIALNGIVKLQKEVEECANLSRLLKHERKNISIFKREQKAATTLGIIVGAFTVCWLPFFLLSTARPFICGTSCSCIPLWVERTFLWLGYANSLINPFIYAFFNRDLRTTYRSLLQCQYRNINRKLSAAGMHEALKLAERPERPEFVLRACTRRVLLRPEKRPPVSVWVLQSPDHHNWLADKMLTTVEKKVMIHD
5-hydroxytryptamine receptor 1E, sequence (P28566 whole entry): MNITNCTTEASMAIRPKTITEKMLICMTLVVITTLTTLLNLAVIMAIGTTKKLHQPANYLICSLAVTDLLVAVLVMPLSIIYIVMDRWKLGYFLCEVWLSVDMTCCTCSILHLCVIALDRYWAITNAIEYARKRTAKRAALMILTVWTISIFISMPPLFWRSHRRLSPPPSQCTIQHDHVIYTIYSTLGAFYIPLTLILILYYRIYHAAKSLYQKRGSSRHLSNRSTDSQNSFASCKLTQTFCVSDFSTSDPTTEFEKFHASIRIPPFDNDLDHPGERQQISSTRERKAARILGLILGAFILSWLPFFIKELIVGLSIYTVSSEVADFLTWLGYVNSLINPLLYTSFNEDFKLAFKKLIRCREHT
5-hydroxytryptamine receptor 1B, sequence (P28222 whole entry): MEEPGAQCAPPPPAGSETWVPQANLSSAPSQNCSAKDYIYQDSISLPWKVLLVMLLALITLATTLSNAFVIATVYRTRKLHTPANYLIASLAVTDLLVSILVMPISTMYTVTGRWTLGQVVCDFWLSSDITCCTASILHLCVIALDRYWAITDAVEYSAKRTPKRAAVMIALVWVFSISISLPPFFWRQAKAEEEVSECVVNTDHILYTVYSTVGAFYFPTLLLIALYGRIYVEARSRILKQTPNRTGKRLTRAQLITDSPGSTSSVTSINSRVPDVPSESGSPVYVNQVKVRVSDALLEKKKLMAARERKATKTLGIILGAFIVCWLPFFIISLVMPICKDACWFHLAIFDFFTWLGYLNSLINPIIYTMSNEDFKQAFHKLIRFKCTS
5-hydroxytryptamine receptor 2A, sequence (P28223 whole entry): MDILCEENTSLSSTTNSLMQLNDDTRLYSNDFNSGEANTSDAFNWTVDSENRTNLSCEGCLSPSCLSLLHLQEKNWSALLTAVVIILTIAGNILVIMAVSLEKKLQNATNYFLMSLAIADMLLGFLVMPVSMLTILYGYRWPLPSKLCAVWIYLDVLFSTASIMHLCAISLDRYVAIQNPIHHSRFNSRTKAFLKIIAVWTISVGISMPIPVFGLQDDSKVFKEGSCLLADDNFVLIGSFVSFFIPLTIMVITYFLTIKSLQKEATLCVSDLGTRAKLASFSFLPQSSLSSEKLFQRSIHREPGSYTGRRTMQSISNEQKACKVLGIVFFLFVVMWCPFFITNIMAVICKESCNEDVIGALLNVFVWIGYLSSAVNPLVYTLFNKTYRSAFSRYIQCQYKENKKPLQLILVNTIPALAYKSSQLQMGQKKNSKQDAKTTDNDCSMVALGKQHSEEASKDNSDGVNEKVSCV
5-hydroxytryptamine receptor 1D, sequence (P28221 whole entry): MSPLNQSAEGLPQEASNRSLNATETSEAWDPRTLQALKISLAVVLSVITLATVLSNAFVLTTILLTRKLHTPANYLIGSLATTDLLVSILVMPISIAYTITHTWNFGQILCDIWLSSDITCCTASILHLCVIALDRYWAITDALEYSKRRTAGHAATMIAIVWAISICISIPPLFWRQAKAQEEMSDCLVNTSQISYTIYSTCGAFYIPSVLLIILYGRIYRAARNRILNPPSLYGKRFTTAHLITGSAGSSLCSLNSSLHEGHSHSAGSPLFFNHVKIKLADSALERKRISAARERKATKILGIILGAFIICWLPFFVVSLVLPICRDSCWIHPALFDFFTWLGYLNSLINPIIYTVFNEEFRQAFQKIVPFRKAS
5-hydroxytryptamine receptor 6, sequence (P50406 whole entry): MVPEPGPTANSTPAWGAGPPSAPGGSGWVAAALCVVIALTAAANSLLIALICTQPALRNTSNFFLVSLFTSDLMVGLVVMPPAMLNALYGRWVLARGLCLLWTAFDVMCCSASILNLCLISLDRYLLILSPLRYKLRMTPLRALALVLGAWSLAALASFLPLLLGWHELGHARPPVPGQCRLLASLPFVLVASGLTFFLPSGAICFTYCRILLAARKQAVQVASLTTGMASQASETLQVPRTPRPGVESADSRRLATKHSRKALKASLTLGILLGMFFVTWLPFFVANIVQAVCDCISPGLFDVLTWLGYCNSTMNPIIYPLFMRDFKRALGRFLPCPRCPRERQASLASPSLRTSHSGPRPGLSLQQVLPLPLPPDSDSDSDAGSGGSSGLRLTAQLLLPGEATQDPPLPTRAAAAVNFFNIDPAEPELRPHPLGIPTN
5-hydroxytryptamine receptor 5A, sequence (P47898 whole entry): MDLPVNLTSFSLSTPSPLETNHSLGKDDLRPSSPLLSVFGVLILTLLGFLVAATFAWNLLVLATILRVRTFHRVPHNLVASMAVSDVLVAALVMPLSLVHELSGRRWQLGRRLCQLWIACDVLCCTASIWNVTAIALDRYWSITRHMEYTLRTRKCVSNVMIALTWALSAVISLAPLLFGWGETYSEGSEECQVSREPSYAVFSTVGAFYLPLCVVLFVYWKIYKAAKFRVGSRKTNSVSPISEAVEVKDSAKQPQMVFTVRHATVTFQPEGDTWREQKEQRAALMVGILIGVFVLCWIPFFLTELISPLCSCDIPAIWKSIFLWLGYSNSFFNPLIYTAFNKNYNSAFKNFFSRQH
Voltage-gated inwardly rectifying potassium channel KCNH2, sequence (Q12809 whole entry): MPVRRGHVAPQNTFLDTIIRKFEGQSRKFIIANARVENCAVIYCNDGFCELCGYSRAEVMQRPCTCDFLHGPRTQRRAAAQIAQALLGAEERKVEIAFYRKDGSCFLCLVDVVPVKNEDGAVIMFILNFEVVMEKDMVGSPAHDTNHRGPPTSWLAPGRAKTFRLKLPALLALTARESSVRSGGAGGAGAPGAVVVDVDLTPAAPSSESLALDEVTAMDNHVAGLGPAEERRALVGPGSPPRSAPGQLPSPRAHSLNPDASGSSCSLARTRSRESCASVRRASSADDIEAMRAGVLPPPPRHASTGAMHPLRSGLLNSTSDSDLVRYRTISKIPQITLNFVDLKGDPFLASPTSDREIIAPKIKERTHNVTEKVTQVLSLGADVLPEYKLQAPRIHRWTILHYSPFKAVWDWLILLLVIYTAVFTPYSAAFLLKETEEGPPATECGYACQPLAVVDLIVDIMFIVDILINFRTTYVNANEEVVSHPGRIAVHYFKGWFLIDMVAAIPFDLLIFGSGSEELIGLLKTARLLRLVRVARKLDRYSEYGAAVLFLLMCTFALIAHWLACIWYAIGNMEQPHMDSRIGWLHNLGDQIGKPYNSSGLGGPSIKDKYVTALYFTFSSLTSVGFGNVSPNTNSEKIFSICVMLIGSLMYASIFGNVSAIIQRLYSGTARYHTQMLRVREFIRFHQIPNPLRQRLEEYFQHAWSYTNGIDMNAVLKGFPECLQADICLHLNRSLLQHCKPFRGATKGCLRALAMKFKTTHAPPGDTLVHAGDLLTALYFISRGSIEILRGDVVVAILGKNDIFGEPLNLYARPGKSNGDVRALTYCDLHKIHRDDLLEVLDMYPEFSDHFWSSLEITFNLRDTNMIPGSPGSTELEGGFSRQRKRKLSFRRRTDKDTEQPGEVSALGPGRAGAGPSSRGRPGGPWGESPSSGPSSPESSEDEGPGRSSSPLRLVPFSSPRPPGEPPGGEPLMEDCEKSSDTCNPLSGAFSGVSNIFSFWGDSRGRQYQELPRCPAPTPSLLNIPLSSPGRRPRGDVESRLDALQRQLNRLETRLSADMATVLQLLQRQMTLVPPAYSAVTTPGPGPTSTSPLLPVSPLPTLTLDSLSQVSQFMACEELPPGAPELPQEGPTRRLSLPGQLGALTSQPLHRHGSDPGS

As to `CCOC(=O)c1cccc(NC2=NC(NC)=NC3(CCCCC3)N2)c1`, the inhibition in data set [1] amounted to 108%.

As for `CCCOC(=O)c1cccc(NC2=NC(N)=NC3(CCCCC3)N2)c1`, the inhibition in data set [1] is 110%.

`NC1=NC2(CCCCC2)NC(Nc2cccc(C(=O)C3CC3)c2)=N1`: the inhibition in [1] came out at 4%.

Regarding `COc1cccc(NC2=NC(N)=NC3(CCCCC3)N2)c1`, in [1], the inhibition was 84.6%.

For `CCOC(=O)c1cccc(NC2=NC(N(C)C)=NC3(CCCCC3)N2)c1`, the Ki in data set [2] is 38.5 nM; in data set [3], 4780 nM; in data set [4], 595 nM; in data set [5] it was 3830 nM; in data set [6], 9650 nM; in data set [7], 116 nM. The Ki in data set [8] is 516 nM; in data set [9], over 10000 nM; in [10], over 10000 nM; in data set [11], 1200 nM; in data set [12], 1540 nM. In data set [1], the inhibition worked out at 91.8%.

As for `Cc1ccc(NC2=NC(N)=NC3(CCCCC3)N2)cc1`, the inhibition in [1] was determined as 50.2%.

Turning to `NC1=NC2(CCCCC2)NC(Nc2cccc(C(=O)O)c2)=N1`, in data set [1], the inhibition amounted to 4.4%.

In the case of `CCOC(=O)c1cccc(NC2=NC(N)=NC3(CCCCC3)N2)c1`, the Ki in data set [2] was 7.2 nM; in [3] it was 3590 nM; in data set [4], 457 nM; in data set [5], 8590 nM; in data set [6] it was over 10000 nM; in data set [7] it was 714 nM. Also, the Ki in [8] was 472 nM; in data set [9] it was over 10000 nM; in data set [10], over 10000 nM; in data set [11], 851 nM; in data set [12], 174 nM. Further, the inhibition in data set [1] is 107%.

With `CCOC(=O)c1cccc(N(C)C2=NC(N)=NC3(CCCCC3)N2)c1`, the inhibition in data set [1] came out at 50.4%.

In the case of `COc1ccccc1NC1=NC(N)=NC2(CCCCC2)N1`, the inhibition in data set [1] is 20.7%.

As to `CC1(C)N=C(N)N=C(Nc2cccc(Br)c2)N1`, the Ki in [2] came out at 20.5 nM; in data set [3], 696 nM; in [4] it was 389 nM; in data set [5] it was 2650 nM; in data set [6] it was 1530 nM; in data set [7], 660 nM. For the same compound, the Ki in data set [8] is 2080 nM; in [9] it was over 10000 nM; in data set [10], over 10000 nM; in [11], 265 nM; in [12], 783 nM. Moreover, in [1], the inhibition was 75.9%.

For `NC1=NC2(CCCCC2)NC(Nc2ccc(Cl)cc2)=N1`, the inhibition in data set [1] was found to be 57.1%.

Regarding `CCNC(=O)c1cccc(NC2=NC(N)=NC3(CCCCC3)N2)c1`, the Ki is 27.5 nM in [2]; 5910 nM in data set [3]; 994 nM in data set [4]; over 10000 nM in [5]; over 10000 nM in data set [6]; 6760 nM in data set [7]. In addition, the Ki in data set [8] was 427 nM; in data set [9] it was over 10000 nM; in [10] it was over 10000 nM; in data set [11] it was 1900 nM; in data set [12], 1310 nM. Besides, in data set [1], the inhibition was 95.5%.

Take `NC1=NC2(CCCCC2)NC(Nc2cccc(Br)c2)=N1`: the Ki in [2] was 6.2 nM; in data set [3], 3030 nM; in data set [4] it was 227 nM; in [5], 2900 nM; in [6] it was over 10000 nM; in [7], 320 nM. For the same compound, the Ki is 401 nM in data set [8]; over 10000 nM in data set [9]; over 10000 nM in data set [10]; 156 nM in data set [11]; 211 nM in data set [12]. For the same compound, in the data set on Rattus norvegicus [13], the Activity entry is “Non-toxic”. In data set [14], this compound returned an IC50 of over 1000 nM. Besides, the inhibition in vivo at 30 mg/kg in the data set on Rattus norvegicus [15] came to 68%; with Rattus norvegicus [16] it was 63%. Also, the inhibition in [1] was found to be 97.4%.

Turning to `CCCC(=O)c1cccc(NC2=NC(N)=NC3(CCCCC3)N2)c1`, the inhibition in data set [1] turned out to be 106%.

`Cc1ccccc1NC1=NC(N)=NC2(CCCCC2)N1`: the inhibition in [1] came out at 39.9%.

In the case of `CN(C)c1ccc(NC2=NC(N)=NC3(CCCCC3)N2)cc1`, in data set [1], the inhibition came out at 17.6%.

For `CCN(CC)C(=O)c1cccc(NC2=NC(N)=NC3(CCCCC3)N2)c1`, in [1], the inhibition amounted to 40.7%.

Regarding `COc1cccc(NC2=NC(N)=NC3(CCCC3)N2)c1`, the inhibition in data set [1] stood at 63%.

Values taken from ChEMBL document CHEMBL3769382, “Structure-Based Discovery of Novel and Selective 5-Hydroxytryptamine 2B Receptor Antagonists for the Treatment of Irritable Bowel Syndrome” (J Med Chem, 2016).
